What was measured:
[1] = test system: AGS cells; assay: MTT cell proliferation assay, AGS; assay type: cell-based; conditions: Homo sapiens, 72 h, read-out: IC50 on AGS cells
How it was run: (§1)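 Cells seeded overnight in 96-well plates, then exposed to a range of test compound concentrations for 72 h. MTT added for 2 h, medium removed, formazan dissolved in DMSO, and OD570 read. Viability normalized to untreated cells from the same experiment. IC50 calculated from concentration–response data. MTT run in triplicate; means ± SEM of three experiments.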

[2] = test system: MKN45 cells; assay: MTT cell proliferation assay, MKN45; assay type: cell-based; conditions: Homo sapiens, MKN-45, 72 h, read-out: IC50 on MKN45 cells
How it was run: as §1

`COc1ccc(CCCOC(Cn2ccnc2)c2ccc(OC)cc2)cc1` (centres unmarked) [SKF96365] showed an IC50 [1] of 27.8 ± 1.1 µM and an IC50 [2] of 13.7 ± 0.8 µM.
